Screens (PubChem BioAssay)
S1P3 antagonist: S1P3 receptor antagonists, primary screen, cell-based | CHO S1P3 NFAT-BLA reporter, FRET fluorescence, antagonist mode | inhibition, % at 4.98 µM | 170,000 tested, 0.27% active | AID 485, 2006;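 active = inhibition above the plate cutoff, the mean inhibition of test wells on that plate plus 3 SD, cut at about 28% in these data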;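 note: cells challenged with S1P at its EC80 of 0.8 µM; blue over green emission ratio from cleaved BLA substrate after 4 h stimulation; 0% = S1P-stimulated wells and 100% = unstimulated DMSO-only wells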
S1P4 antag: S1P4 receptor antagonists, primary screen, cell-based; Sphingosine 1-phosphate receptor 4 (Homo sapiens), O95977; S1P4-expressing cells, antagonist mode, reporter read-out; inhibition, % at 4.98 µM; 220,000 tested, 0.26% active; in the data active = inhibition above about 29%;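 note: 0% = wells stimulated with agonist and 100% = vehicle wells without agonist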
TNAP inh noacc: human TNAP enzyme inhibitors, primary screen, biochemical, luminescent, no phosphate acceptor, uHTS; 200,000 tested, 0.26% active; purified TNAP, CDP-star luminescence, 30 min; inhibition, % at 20 µM; Alkaline phosphatase, tissue-nonspecific isozyme (Homo sapiens), P05186;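 active = tissue-nonspecific alkaline phosphatase inhibition above about 50% at 20 µM in the single-dose screen, limit read from the data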;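 note: 0% = DMSO negative control and 100% = EDTA positive control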
TNAP act hi DEA: TNAP activators at high phosphate acceptor level, primary screen, biochemical, luminescence, uHTS | AID 1136, 2008 | 200,000 tested, under 10 active | Alkaline phosphatase, tissue-nonspecific isozyme (Homo sapiens), P05186 | activation factor at 20 µM | purified TNAP, CDP-star luminescence, 1 M DEA, 30 min; stronger effect = higher value; 0 = EDTA background, 1 = DMSO-only activity;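 active = activation factor at least 2 at 20 µM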
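Dosing: 20 µM single point. System: human TNAP. Amount: TNAP 1/800 final. Incubation: 30 min, room temperature. Read-out: TNAP activation factor scaled between EDTA and DMSO control wells. Signal: luminescence from CDP-star hydrolysis. Medium: 1 M DEA, pH 9.8, Mg2+, Zn2+. Control set: EDTA negative control, DMSO positive control.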
S1P4 agonist: S1P4 receptor agonists, primary screen, cell-based | Sphingosine 1-phosphate receptor 4 (Homo sapiens), O95977 | S1P4-expressing cell line, agonist reporter assay | activation, % at 4.98 µM | 220,000 tested, 0.35% active | AID 1509, 2009; in the data active = activation above about 11%;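 note: 0% = DMSO vehicle and 100% = reference agonist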
TNAP inh hiacc: human TNAP enzyme inhibitors, primary screen, biochemical, luminescent, high phosphate acceptor level, uHTS. Alkaline phosphatase, tissue-nonspecific isozyme (Homo sapiens), P05186. purified TNAP, CDP-star luminescence, 1 M DEA. inhibition, % at 20 µM. 200,000 tested, 0.03% active. AID 1135, 2008;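 active = over 50% inhibition of tissue-nonspecific alkaline phosphatase at 20 µM in the single-dose screen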;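 note: plate controls were DMSO wells for no effect and EDTA-quenched wells as full inhibition for full effect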
S1P4 ag conf: S1P4 receptor agonists, retest, confirmation, cell-based, high throughput | activation, % at 4.98 µM | shares compounds with S1P4 agonist | S1P4 agonist cell-based reporter assay | 740 tested, 7% active | AID 1523, 2009; in the data active = activation above about 12%;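 note: 0% = vehicle and 100% = full reference agonist response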
S1P1 ag: S1P1 receptor agonists, human, counter-screen for S1P4 agonist project, cell-based. shares compounds with S1P4 agonist. S1P1 agonist cell-based assay, activation. activation, % at 4.98 µM. 740 tested, 4% active; in the data active = activation above about 21%;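 note: 0% = vehicle wells and 100% = reference agonist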
Target sequence (P21453 whole entry, looked up): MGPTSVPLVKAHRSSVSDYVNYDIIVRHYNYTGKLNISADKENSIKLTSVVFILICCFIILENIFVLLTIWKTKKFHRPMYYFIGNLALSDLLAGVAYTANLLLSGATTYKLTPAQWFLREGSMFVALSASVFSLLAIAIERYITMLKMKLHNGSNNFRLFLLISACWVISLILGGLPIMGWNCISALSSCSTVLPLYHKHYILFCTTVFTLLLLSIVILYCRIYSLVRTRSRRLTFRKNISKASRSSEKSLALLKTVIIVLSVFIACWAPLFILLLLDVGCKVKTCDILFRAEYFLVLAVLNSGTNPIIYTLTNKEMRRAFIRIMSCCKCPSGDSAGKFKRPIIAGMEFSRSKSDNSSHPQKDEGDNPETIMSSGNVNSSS
Active calls of the source: *; . = not tested or not shown. Shown are actives, neighbours in structure and some others; about 1.1% of the full set was active somewhere.

SMILES | S1P3 antagonist | S1P4 antag | TNAP inh noacc | TNAP act hi DEA | S1P4 agonist | TNAP inh hiacc | S1P4 ag conf | S1P1 ag
Cc1ccnc(NS(=O)(=O)c2ccc(NC(=O)C3C4C=CC(C4)C3C(=O)O)cc2)n1 (configuration not stated) | -7.9 | 1.8 | -10.9 | 1 | -1.6 | -3.8 | . | .
CCC1(C(=O)OC)CCc2c(cc(OC)c3ccccc23)C1=O (configuration not stated) | 2.2 | -23.2 | . | . | 12.7* | . | -2.7 | -0.4
CCOC(=O)c1sc(NC(=S)NC(=O)c2ccco2)nc1C | -2.2 | -1.1 | 7.4 | 0.9 | 33.7* | 7.9 | -2.7 | -2.0
O=C(CCCN1C(=O)/C(=C/c2ccccc2Cl)SC1=S)NNC(=O)c1ccccc1 | -4.5 | -3.7 | -68.6 | 1 | 18.3* | 4.4 | -2.7 | -0.9
COc1ccc(-c2ccnc(-c3ccc(O)cc3)n2)cc1 | 19.6 | -8.2 | -7.1 | 1.1 | 0.0 | -6.6 | . | .
COc1ccc(N=c2oc3cc(O)ccc3cc2C(=O)NCC2CCCO2)c(OC)c1 (configuration not stated) | -0.9 | -51.2 | -0.3 | 0.9 | 70.9* | 12.6 | 1.9 | -1.1
COc1cc(C(=O)NCc2cccc3ccccc23)cc(Cl)c1OC | . | -12.6 | -7.5 | 1 | 0.0 | -3.5 | . | .
CC(Sc1ncc(C(F)(F)F)cc1Cl)C(=O)NCC1CCCO1 (configuration not stated) | -0.3 | -17.7 | -5.9 | 1.1 | -0.7 | -5.7 | . | .
Cc1cc(C)n(-c2nc3ccccc3nc2N2CCCC2)n1 | . | -2.3 | -5.7 | 1 | 87.5* | 0.5 | -2.1 | -7.4
O=C(O)c1cccc(C(=O)c2cccc(C(=O)O)c2)c1 | 4.0 | -7.8 | -12.0 | 1 | 41.1* | -2.8 | -2.9 | -0.4
Cc1cccc(OCC(=O)N2CCN(C(=O)c3ccco3)CC2)c1 | 10.3 | 13.4 | -9.2 | 1.1 | 0.1 | -8.4 | . | .
CCOC1CCc2c(C)nc(N)nc2S1 (configuration not stated) | -1.8 | 2.2 | . | . | 23.9* | . | -2.1 | 0.1
CCOC(=O)C1CCN(C(=O)c2ccc(N(C)S(=O)(=O)c3ccc(OC)cc3)cc2)CC1 | -1.0 | -10.5 | -5.1 | 1 | -4.2 | -0.9 | . | .
CN1C2C=C(N(CCc3c[nH]c4ccccc34)C(=O)c3ccc(Cl)cc3)CC1CC2 (configuration not stated) | . | 10.4 | -8.0 | 1 | -1.2 | -4.4 | . | .
CCCCOc1ccc(-c2nnn(CC(=O)NCc3ccco3)n2)cc1 | -42.9 | -5.8 | -13.2 | 1.1 | -1.7 | -9.1 | . | .
COC(=O)c1sc(NC(=O)c2ccco2)nc1C | -7.6 | -24.1 | -14.7 | 1.1 | 0.6 | -7.4 | . | .
CCOc1ccc(C(C)=O)cc1CN1C(=O)NC2(CCCCCCC2)C1=O | -13.5 | 10.8 | -6.8 | 1 | -0.1 | -1.2 | . | .
CCc1ccc2c(c1)/C(=N/OC)C(=O)N2 | -7.9 | -5.4 | -4.2 | 1 | 60.4* | -2.3 | -1.6 | 16.1
CCn1c(=O)c(-c2nc3ccccc3[nH]2)c(O)c2ccccc21 | -15.1 | -3.4 | 1.7 | 1 | 35.4* | 3.3 | -2.5 | 0.4
Cc1cc2nc(/N=C(\N)NC(=O)N3c4ccccc4Sc4ccccc43)nc(C)c2cc1C | -2.0 | -18.9 | 0.7 | 1.1 | 1.6 | -5.9 | . | .
CN(C(=O)Nc1ccc(Cl)cc1Cl)[C@H]1c2cc(Br)ccc2OC[C@H]1CO | . | -10.8 | -4.3 | 1 | -3.2 | -1.4 | . | .
CCCn1c(-c2ccc[nH]c2=O)nc2cc(C)c(C)cc21 | -3.5 | -35.1 | -10.6 | 1.1 | 1.1 | -6.3 | . | .
CC(C)(C)C(=O)N(Cc1ccc(Cl)cc1)Cc1cccnc1 | 7.0 | 1.0 | . | . | -0.2 | . | . | .
